Assay results published in ChEMBL document CHEMBL2417506, “Synthesis and antiprotozoal activity of original porphyrin precursors and derivatives” (Eur J Med Chem, 2013).
Activity calls are given as the source filed them. No cut-off for these calls is given here.

What was measured:
[1] = system: Leishmania donovani; assay: Antileishmanial activity against promastigote forms of Leishmania donovani MHOM/ET/67/HU3 after 3 days by MTT assay; type: functional, organism-based; conditions: MHOM/ET/67/HU3, 72 h
Procedure, shortened: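 Log-phase promastigotes at 10^6 cells/mL in supplemented M-199. Serial dilutions gave final concentrations of 100 µM to 50 nM, in triplicate. Incubated 3 days at 27 °C, dark, 5% CO2. Viability read by MTT reduction, with Triton X100/HCl lysis and absorbance at 570 nm. IC50 ± SD.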

[2] = system: Leishmania donovani; assay: Antileishmanial activity against amastigotes forms of Leishmania donovani MHOM/ET/67/HU3 infected in Swiss mouse peritoneal macrophages at 20 uM after 5 days; type: functional, organism-based
Procedure, shortened: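 Peritoneal macrophages from female Swiss mice (18–20 g) infected after 24 h with stationary-phase L. donovani promastigotes at 10 parasites per macrophage. Free promastigotes removed at 18 h, then amastigotes treated. Medium with drug renewed at 48 h, stopped at day 5. Percentage of infected macrophages scored microscopically after Giemsa staining. Run in triplicate.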

[3] = Cytotoxicity against Swiss mouse peritoneal macrophages at 20 uM after 5 days by MTT assay; type: cell-based, Peritoneal macrophage cell
Procedure, shortened: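 Thioglycolate-elicited peritoneal macrophages from female Swiss mice, 5 × 10^4/well in RPMI 1640 with 10% FCS, 25 mM Hepes and 2 mM L-glutamine. Washed at 4 h to remove fibroblasts. Drug-containing medium added at 48 h, stopped at day 5. Viability read by MTT.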

[4] = system: Trypanosoma brucei brucei; assay: Trypanocidal activity against Trypanosoma brucei brucei by drug incubation infectivity test; type: functional; conditions: read-out: MEC
[5] = system: Plasmodium berghei; assay: Antimalarial activity against chloroquine-sensitive Plasmodium berghei NK-173 infected in Swiss albino mouse assessed as quantal survival at 100 mg/kg, ip administered 4 times per day for 3 days measured on day 8; type: functional, organism-based; parameters: dose 100 mg/kg
Procedure, shortened: (§1)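 Female Swiss albino mice (18–20 g) were infected i.v. on day 0 with 10^6 parasitized RBC in 0.2 ml PBS from a donor mouse, in groups of 10. Dosing was i.p. over days 0–3 and stopped if toxicity appeared. Chloroquine control was 100 µmoles/kg. Giemsa tail smears and RBC counts were taken on days 4, 7, 8, 9, 10 and 14. Mice were followed for deaths.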

[6] = system: Plasmodium berghei; assay: Antimalarial activity against chloroquine-sensitive Plasmodium berghei NK-173 infected in Swiss albino mouse assessed as quantal survival at 100 mg/kg, ip administered 4 times per day for 3 days measured on day 10; type: functional, organism-based; parameters: dose 100 mg/kg; procedure, shortened: as §1
[7] = system: Plasmodium berghei; assay: Antimalarial activity against chloroquine-sensitive Plasmodium berghei NK-173 infected in Swiss albino mouse assessed as quantal survival at 100 mg/kg, ip administered 4 times per day for 3 days measured on day 7; type: functional, organism-based; parameters: dose 100 mg/kg; procedure, shortened: as §1
[8] = system: Mus musculus; assay: Toxicity in chloroquine-sensitive Plasmodium berghei NK-173 infected Swiss albino mouse assessed as mortality at 100 mg/kg, ip administered 4 times per day for 3 days measured up to 4 days; type: organism-based; parameters: dose 100 mg/kg, route intraperitoneal; conditions: in vivo; procedure, shortened: as §1
[9] = system: Plasmodium berghei; assay: Antimalarial activity against chloroquine-sensitive Plasmodium berghei NK-173 infected in Swiss albino mouse assessed as quantal survival at 100 mg/kg, ip administered 4 times per day for 3 days measured on day 14; type: functional, organism-based; parameters: dose 100 mg/kg; procedure, shortened: as §1
[10] = system: Plasmodium berghei; assay: Antimalarial activity against chloroquine-sensitive Plasmodium berghei NK-173 infected in Swiss albino mouse assessed as host survival at 100 mg/kg, ip administered 4 times per day for 3 days measured on day 30; type: functional; conditions: NK-173, ip, route intraperitoneal; procedure, shortened: as §1
[11] = system: Plasmodium falciparum; assay: Antimalarial activity against Plasmodium falciparum 3D7 infected in human O positive erythrocytes assessed as reduction of parasite growth after 24 to 44 hrs by Giemsa staining; type: functional, organism-based
Procedure, shortened: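 Sorbitol-synchronized ring-stage 3D7 parasites in O+ erythrocytes (5% v/v suspension, 0.5% parasitemia) exposed to compounds from DMSO stock for 44 h at 37 °C. Growth measured by pLDH ELISA after freeze-thaw hemolysis and by Giemsa thin smears at 24 and 44 h, counting at least 5000 erythrocytes. Expressed as % reduction against medium-only control.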

SMILES	IC50 [1]	Activity [2]	CC50 at 120 h [3]	minimal effective concentration [4]	Survival [5]	Survival [6]	Survival [7]	Activity [8]	Survival [9]	survival at 100 mg/kg [10]	IC50 [11]
Brc1ccccc1C(c1ccc[nH]1)c1ccc[nH]1	44.7 µM	inactive	> 100 µM	> 100 µM							
O=C1CC[C@@H](C(=O)O)N1 [PIDOLIC ACID]					Active	inactive	Active	Non-toxic	inactive	0%	
c1ccc(C(c2ccc[nH]2)c2ccc[nH]2)cc1	≥ 100 µM	inactive	> 100 µM	> 100 µM							
COc1cc(/C(=C2\C=CC=N2)c2ccc[nH]2)cc(OC)c1OC	4.71 µM	inactive	> 100 µM	25 µM							
O=C1CCC(C(O)(c2ccccc2)c2ccccc2)N1c1c2nc(c(-c3ccccc3)c3ccc([nH]3)c(N3C(=O)CCC3C(O)(c3ccccc3)c3ccccc3)c3nc(c(-c4ccccc4)c4ccc1[nH]4)C=C3)C=C2 (stereo unspecified)	53 µM	inactive	> 100 µM	50 µM							
COC(=O)[C@@H]1CCC(=O)N1c1c2nc(c(-c3cc(OC)c(OC)c(OC)c3)c3ccc(cc4nc(c(-c5cc(OC)c(OC)c(OC)c5)c5ccc1[nH]5)C=C4)[nH]3)C=C2	≥ 100 µM	inactive	> 100 µM								
Brc1ccccc1/C(=C1\C=CC=N1)c1ccc[nH]1	5.38 µM	inactive	> 100 µM	50 µM							
C1=Cc2nc1cc1ccc([nH]1)c(-c1ccccc1)c1nc(cc3ccc([nH]3)c2-c2ccccc2)C=C1	≥ 100 µM	inactive	> 100 µM	> 100 µM							> 20 µM
COc1cc(C(c2ccc[nH]2)c2ccc[nH]2)cc(OC)c1OC	≥ 100 µM	inactive	> 100 µM	100 µM							
COc1cc(-c2c3nc(cc4ccc([nH]4)c(-c4cc(OC)c(OC)c(OC)c4)c4nc(cc5ccc2[nH]5)C=C4)C=C3)cc(OC)c1OC	≥ 100 µM	inactive	> 100 µM	> 100 µM							> 20 µM
Brc1c2nc(c(-c3ccccc3)c3ccc([nH]3)c(Br)c3nc(c(-c4ccccc4)c4ccc1[nH]4)C=C3)C=C2	≥ 100 µM	inactive	> 100 µM	> 100 µM							0.2 µM
O=C1CCCN1c1c2nc(c(-c3ccccc3)c3ccc([nH]3)c(Br)c3nc(c(-c4ccccc4)c4ccc1[nH]4)C=C3)C=C2	6.37 µM	inactive	> 100 µM	6.25 µM							
O=Cc1c2nc(c(-c3cccc(Br)c3)c3ccc(cc4nc(c(-c5cccc(Br)c5)c5ccc1[nH]5)C=C4)[nH]3)C=C2	≥ 100 µM	inactive	> 100 µM	> 100 µM							> 20 µM
Fc1c(F)c(F)c(/C(=C2\C=CC=N2)c2ccc[nH]2)c(F)c1F	3.61 µM	inactive	> 100 µM	12.5 µM							
O=Cc1c2nc(c(-c3ccccc3)c3ccc(cc4nc(c(-c5ccccc5)c5ccc1[nH]5)C=C4)[nH]3)C=C2	≥ 100 µM	inactive	> 100 µM	> 100 µM							> 20 µM
COC(=O)[C@@H]1CCC(=O)N1c1c2nc(c(-c3cc(OC)c(OC)c(OC)c3)c3ccc([nH]3)c(N3C(=O)CC[C@H]3C(=O)OC)c3nc(c(-c4cc(OC)c(OC)c(OC)c4)c4ccc1[nH]4)C=C3)C=C2	≥ 100 µM	inactive	> 100 µM	100 µM							
O=C1CCCN1c1c2nc(c(-c3ccccc3)c3ccc([nH]3)c(N3CCCC3=O)c3nc(c(-c4ccccc4)c4ccc1[nH]4)C=C3)C=C2	≥ 100 µM	inactive	> 100 µM	> 100 µM							
Fc1c(F)c(F)c(C(c2ccc[nH]2)c2ccc[nH]2)c(F)c1F	44.1 µM	inactive	> 100 µM	> 100 µM							
CCCCCCCCCCCCCCCCOP(=O)([O-])OCC[N+](C)(C)C [MILTEFOSINE]	4.26 µM		15.8 µM								
Clc1cccc(Cl)c1/C(=C1\C=CC=N1)c1ccc[nH]1	5.55 µM	inactive	> 100 µM	12.5 µM							
N=C(N)c1ccc(OCCCCCOc2ccc(C(=N)N)cc2)cc1 [PENTAMIDINE]	3.1 µM		26.3 µM	5 µM							
C1=C/C(=C(\c2ccccc2)c2ccc[nH]2)N=C1	5.23 µM	inactive	> 100 µM	25 µM							
